Measurements reported in ChEMBL document CHEMBL2434823, “Design, synthesis and biological activities of some 7-aminocephalosporanic acid derivatives” (Eur J Med Chem, 2013).

Assays:
Assay type in all cases: functional
Details in all cases: read-out: IZ
Escherichia coli = test: Antimicrobial activity against Escherichia coli ATCC 25922 at 10 ug
How it was run: (§1)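 Compounds were dissolved in […] as 20.000 µg/mL stocks. Ampicillin (10 µg) was the reference antibacterial, and DMSO diluted 1:10 was the solvent control.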

[1] = system: Yersinia pseudotuberculosis; test: Antimicrobial activity against Yersinia pseudotuberculosis ATCC 911 at 10 ug; how it was run: as §1
Pseudomonas aeruginosa = test: Antimicrobial activity against Pseudomonas aeruginosa ATCC 43288 at 10 ug
Enterococcus faecalis = test: Antimicrobial activity against Enterococcus faecalis ATCC 29212 at 10 ug
Bacillus cereus = test: Antimicrobial activity against Bacillus cereus 702 Roma at 10 ug
Staphylococcus aureus = test: Antimicrobial activity against Staphylococcus aureus ATCC 25923 at 10 ug

## CC1(C)S[C@@H]2[C@H](NC(=O)[C@H](N)c3ccccc3)C(=O)N2[C@H]1C(=O)O [AMPICILLIN]
Escherichia coli
  zone of inhibition at 10 µg/disc: 10 mm
[1]
  zone of inhibition at 10 µg/disc: 18 mm
Pseudomonas aeruginosa
  zone of inhibition at 10 µg/disc: 18 mm
Enterococcus faecalis
  zone of inhibition at 10 µg/disc: 10 mm
Bacillus cereus
  zone of inhibition at 10 µg/disc: 15 mm
Staphylococcus aureus
  zone of inhibition at 10 µg/disc: 35 mm
